Most compounds without a hit are left out; they make up all but 2.3% or so of the library.
F508del corr: CFTR F508del correction in bronchial cells | activity (quench increase), % at 7.58 µM | AID 720511 | 0.36% of 350,000 active | CFBE cells, YFP halide quenching; stimulated with forskolin plus potentiator P3; % fluorescence drop versus neutral controls;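 active means mean added fluorescence quench of at least 8% versus neutral control, with both replicates also reaching 8%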;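 further: cells transiently co-express mutant CFTR-F508del with the halide-sensitive YFP; corrector assay measuring rescue of mutant channel to the surface after 24 h compound exposure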
PDI turbidity: blocks human protein disulfide isomerase activity; PDI insulin aggregation turbidity, A650, 90 min; 0.052% of 350,000 active; inhibition, % at 10 µM;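 active means mean inhibition across replicates of 30% or more, whatever share of single replicates reach that level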
Target sequence (P07237 whole entry, looked up): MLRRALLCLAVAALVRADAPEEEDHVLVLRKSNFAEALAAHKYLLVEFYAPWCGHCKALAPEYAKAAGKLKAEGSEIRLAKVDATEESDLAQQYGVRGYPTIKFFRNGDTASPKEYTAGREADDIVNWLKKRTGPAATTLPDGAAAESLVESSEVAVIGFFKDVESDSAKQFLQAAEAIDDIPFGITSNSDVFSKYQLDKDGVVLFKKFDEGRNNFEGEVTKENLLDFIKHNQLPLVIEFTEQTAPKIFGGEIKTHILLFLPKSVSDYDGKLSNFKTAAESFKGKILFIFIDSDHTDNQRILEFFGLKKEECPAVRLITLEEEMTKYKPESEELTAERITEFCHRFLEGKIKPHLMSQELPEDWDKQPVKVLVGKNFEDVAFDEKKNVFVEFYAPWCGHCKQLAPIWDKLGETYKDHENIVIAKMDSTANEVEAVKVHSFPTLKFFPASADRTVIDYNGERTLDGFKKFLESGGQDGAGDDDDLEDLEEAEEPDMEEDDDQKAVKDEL
DENV2 CPE: protects cells from dengue virus 2 cytopathic effect; CPE inhibition, % at 9.99 µM; DENV2-infected cells, cytopathic effect rescue, plate reader; 1.7% of 350,000 active; AID 651640; in the data active means CPE inhibition above about 20%, passing the limit was not always enough; tested in BHK-21 cells
Cneo AK release: causes C. neoformans cell lysis | adenylate kinase release luminescence, 4 h; normalised: neutral wells 0, clomiphene wells 100 | lysis activity, % at 15 µM | 0.2% of 360,000 active;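 active means mean lysis activity across replicates of at least 80%, whatever share of replicates individually reach that level; inactive means mean lysis activity below 80%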
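Assay system: Cryptococcus neoformans yeast cells / Dosing: single-point compound dose / Timing: 4 h at 37 °C static, read 1 h later / Measured by: luminescence of released adenylate kinase using an AK detection reagent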
ERp5 inh: blocks human ERp5 reductase activity on insulin. Q15084. ERp5 insulin aggregation, absorbance 650 nm, 90 min. 0.05% of 350,000 active. inhibition, % at 9.99 µM;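 active means mean replicate inhibition above about 25%, with every replicate also reaching it, limit read from the data, passing the limit was not always enough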
Statin myotox sup: suppression of simvastatin myotoxicity. C2C12 myotubes + simvastatin, ATP luminescence, 48 h; scaled: DMSO 0, geranylgeraniol control 100. rescue of ATP level, % at 7.49 µM. 0.78% of 330,000 active;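 active means mean ATP rescue above about 67%, or every replicate alone reaching that limit, limit read from the data, passing the limit was not always enough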;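 further: myotubes were challenged with 10 µM simvastatin during compound exposure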
Hits are given with their value; i = inactive; ? = inconclusive; nt = not tested or not shown.

SMILES	F508del corr	PDI turbidity	DENV2 CPE	Cneo AK release	ERp5 inh	Statin myotox sup
COc1cccc(NC(=O)N(C)C[C@@H]2Oc3ncc(C#Cc4ccc(F)cc4)cc3C(=O)N([C@@H](C)CO)C[C@H]2C)c1	i	nt	i	i	i	72
C[C@@H]1CN([C@H](C)CO)C(=O)c2cc(NS(=O)(=O)c3ccccc3)ccc2O[C@@H]1CN(C)Cc1ccc2c(c1)OCO2	i	nt	i	i	i	i
C[C@@H]1CCCCO[C@H](CN(C)S(=O)(=O)c2cn(C)cn2)[C@@H](C)CN([C@H](C)CO)C(=O)c2cc(NC(=O)Nc3ccc4c(c3)OCO4)ccc2O1	i	nt	i	i	i	nt
CC(=O)N(C)C[C@@H]1Oc2ncc(C#C[C@@H](C)O)cc2C(=O)N([C@@H](C)CO)C[C@@H]1C	i	nt	i	i	i	i
COC(=O)C[C@@H]1CC[C@@H]2[C@H](COc3ccc(NC(=O)c4ccc(C(F)(F)F)cc4)cc3C(=O)N2C)O1	11.3	nt	?	i	i	i
C[C@@H](O)C#Cc1cnc2c(c1)C(=O)N([C@@H](C)CO)C[C@H](C)[C@@H](CN(C)C(=O)CC1CC1)O2	i	nt	i	i	i	i
CCCNC(=O)NC[C@H]1[C@@H](c2ccc(C3=CCCCC3)cc2)[C@@H](CO)N1C(C)=O	i	nt	i	i	i	i
CN=C(Nc1cc(C)nn1CCC#N)c1ccc(F)cc1	i	i	i	i	i	i
COc1ccc(CN(C(=O)c2ccco2)c2ccccc2)cc1	nt	i	nt	i	nt	i
Cc1noc(C)c1NC(=O)Nc1cccc2c1O[C@@H](CN(C)Cc1ccncc1)[C@@H](C)CN([C@@H](C)CO)C2=O	i	nt	i	i	i	i
CCS(=O)(=O)Nc1ccc2c(c1)C(=O)N(C)[C@@H]1CC[C@@H](CC(=O)NC)O[C@@H]1CO2	i	nt	i	i	i	i
COc1ccccc1Nc1nc(-c2sc(NC(=O)C(C)(C)C)nc2C)cs1	14	i	?	i	i	i
C[C@@H]1CN([C@H](C)CO)C(=O)c2cc(NC(=O)Nc3ccc4c(c3)OCO4)ccc2O[C@@H](C)CCCCO[C@H]1CN(C)C(=O)c1ccccc1	i	nt	i	i	i	nt
COc1ccc(C#Cc2ccc([C@H]3[C@H]4CN(C(=O)c5ccncc5)CCCCN4[C@H]3CO)cc2)cc1	9.3	nt	i	i	i	98
COC(=O)[C@@]12C[C@@H](CC(=O)NCCCN3CCCC3=O)C(=O)N(Cc3ccco3)C1=CCC(C)(C)C2	i	nt	i	nt	i	nt
Cc1ccc(NCC(=O)N/N=C/c2cccc(Br)c2)cc1	i	i	31	i	i	i
Cc1cccc(N2CCCC2=Nc2ccc(Br)cc2C#N)c1	nt	i	nt	i	nt	i
O=C(CCN1CCCCC1)N[C@H]1CC[C@@H](CCNS(=O)(=O)c2ccc(Cl)cc2)O[C@H]1CO	i	nt	i	i	i	i
CCOc1cccc(C2NC(=S)NC(C)=C2C(=O)Nc2ccccc2)c1 (stereo not drawn)	nt	i	nt	i	nt	nt
C#CCN1C=C(C(=O)OCC)C(C)N(Cc2ccccc2I)S1(=O)=O (stereo not drawn)	i	i	74	i	i	i
CCN(CC)c1ccc(/C=N/N2C(=O)c3ccccc3C2=O)c(O)c1	i	i	42.4	i	i	nt
COc1ccc(-n2cnc3cc(NCc4cccs4)ccc32)cc1	nt	i	nt	i	nt	127
O=C(C[C@H]1CC[C@@H]2[C@H](COC[C@@H](O)CN2Cc2ccccc2F)O1)N[C@H]1CCN(Cc2ccccc2)C1	i	nt	i	i	i	i
COc1ccc(S(=O)(=O)Nc2ccc3c(c2)CC(=O)N([C@H](C)CO)C[C@H](C)[C@H](CN(C)C(=O)NC(C)C)O3)cc1	i	nt	64	i	i	i
COc1ccccc1-c1cnc2c(c1)C(=O)N([C@H](C)CO)C[C@@H](C)[C@H](CN(C)C(=O)c1cccnc1)O2	i	nt	nt	nt	nt	i
SMILES	F508del corr	PDI turbidity	DENV2 CPE	Cneo AK release	ERp5 inh	Statin myotox sup
C[C@@H]1CN([C@@H](C)CO)C(=O)c2cc(NC(=O)Cc3cn(C)c4ccccc34)ccc2O[C@H]1CN(C)C(=O)Nc1ccc2c(c1)OCO2	i	nt	i	i	i	i
C[C@H](CO)N1C[C@H](C)[C@@H](CN(C)C(=O)NC2CCCCC2)OCCCC[C@H](C)Oc2ccc(NC(=O)NC3CCCCC3)cc2C1=O	i	nt	i	i	i	nt
CN1c2ccc(Br)cc2[C@@H]2[C@@H](CCN2C(=O)Cc2cccnc2)[C@@H]1CO	i	nt	i	89.8	i	i
COC(=O)c1ccc2nc(-c3ccc(C)cc3)c(Cc3cccc(F)c3)n2c1	i	nt	i	nt	i	nt
COc1ccc(NC(=O)Nc2ccc3c(c2)C(=O)N([C@@H](C)CO)C[C@@H](C)[C@@H](CN(C)CC2CCCCC2)OCCCC[C@H](C)O3)cc1	i	nt	?	i	i	89
COc1ccc(S(=O)(=O)N(C)C[C@@H]2Oc3ccc(NS(=O)(=O)c4ccc(F)cc4)cc3CC(=O)N([C@@H](C)CO)C[C@@H]2C)cc1	i	nt	i	nt	i	i
Cc1noc(C)c1NC(=O)Nc1cccc2c1O[C@@H](CN(C)Cc1ccc(C(F)(F)F)cc1)[C@H](C)CN([C@@H](C)CO)C2=O	i	nt	23	i	i	i
CC(NC(=O)c1cccc(S(=O)(=O)N2CCN(Cc3ccccc3)CC2)c1)c1ccc(Br)cc1 (stereo not drawn)	i	i	25	i	i	i
O=C(CC1CC1)N1CC2(C1)[C@@H](c1ccccc1)[C@@H](CO)N2C(=O)c1cnccn1	i	nt	32	nt	i	nt
CCC[C@H]1COCCS(=O)(=O)N1Cc1ccccc1F	i	i	i	i	i	79
Cc1cccc(C(=O)NC(=S)Nc2ccccc2C(F)(F)F)c1	nt	i	nt	nt	nt	nt
O=S1(=O)CCOCCCN1Cc1ccccc1Br	i	i	33.4	i	i	i
Cc1ccc(S(=O)(=O)N(C)C[C@@H]2Oc3ccc(NS(=O)(=O)c4ccccc4)cc3C(=O)N([C@H](C)CO)C[C@H]2C)cc1	i	nt	i	i	i	nt
O=C(c1ccc2nccnc2c1)N1CCN(c2ccccc2)CC1	i	i	35	i	i	i
COc1ccc(NC(=O)N(C)C[C@H]2OCCCC[C@@H](C)Oc3ccc(N(C)C)cc3C(=O)N([C@@H](C)CO)C[C@@H]2C)cc1	i	nt	i	i	i	i
O=C(Nc1ccc(Cl)c(Cl)c1)N[C@@H]1CC[C@H](CCn2cc(C3CCCC3)nn2)O[C@@H]1CO	i	nt	28	nt	i	nt
Cc1noc(C)c1NC(=O)Nc1cccc2c1O[C@H](CN(C)Cc1ccc(-c3ccccc3)cc1)[C@@H](C)CN([C@H](C)CO)C2=O	i	nt	i	i	i	78
CCc1ccc2[nH]c(=O)c(CN(CCN3CCCC3)C(=O)NC3CCCCC3)cc2c1	nt	i	nt	i	nt	95
C[C@@H]1CN([C@@H](C)CO)C(=O)Cc2cc(NS(=O)(=O)c3ccccc3)ccc2O[C@@H]1CN(C)S(C)(=O)=O	i	nt	24	i	i	i
COc1ccc(S(=O)(=O)N2CC3(CN(C(=O)CN(C)C)[C@@H](CO)c4c3c3ccc(OC)cc3n4C)C2)cc1	i	nt	?	nt	i	nt

Screening data (PubChem BioAssay)
